Screening results: PubChem, several laboratories
CSC inhib = cancer stem cell viability inhibitors, primary screen, luminescence; AID 2717, 2010; inhibition, % at 7.5 µM; 300,000 compounds, 1.1% hits; cancer stem cell-like cells viability; in the data active means inhibition above about 75%; tested in HMLE shEcad cells
SKKanGAS inh = S. pyogenes SKKanGAS growth inhibitors in kanamycin, primary screen, streptokinase expression inhibitor project, SKKanGAS strain, BacTiter-Glo luminescence | inhibition, % at 7.5 µM | 300,000 compounds, 1.3% hits | 6 h;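 active means mean replicate score, as percent of positive control median, at least 50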;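 further: strain carries kanamycin resistance gene driven by streptokinase promoter and grows in 40 µg/ml kanamycin; loss of luminescence reflects streptokinase promoter inhibition or plain growth inhibition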
Mdm2-MdmX inh = inhibitors of human Mdm2-MdmX association, primary screen, cell-based, luminescence, split luciferase, SaOS-2, uHTS. SaOS-2 split-luciferase Mdm2/MdmX complementation. inhibition, % at 8 µM. 330,000 compounds, 3% hits. Protein Mdm4 (Homo sapiens) + E3 ubiquitin-protein ligase Mdm2 (Homo sapiens), …;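 active means inhibition of at least 50% at 8 µM in the primary screen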
Target sequence (O15151 whole entry, looked up): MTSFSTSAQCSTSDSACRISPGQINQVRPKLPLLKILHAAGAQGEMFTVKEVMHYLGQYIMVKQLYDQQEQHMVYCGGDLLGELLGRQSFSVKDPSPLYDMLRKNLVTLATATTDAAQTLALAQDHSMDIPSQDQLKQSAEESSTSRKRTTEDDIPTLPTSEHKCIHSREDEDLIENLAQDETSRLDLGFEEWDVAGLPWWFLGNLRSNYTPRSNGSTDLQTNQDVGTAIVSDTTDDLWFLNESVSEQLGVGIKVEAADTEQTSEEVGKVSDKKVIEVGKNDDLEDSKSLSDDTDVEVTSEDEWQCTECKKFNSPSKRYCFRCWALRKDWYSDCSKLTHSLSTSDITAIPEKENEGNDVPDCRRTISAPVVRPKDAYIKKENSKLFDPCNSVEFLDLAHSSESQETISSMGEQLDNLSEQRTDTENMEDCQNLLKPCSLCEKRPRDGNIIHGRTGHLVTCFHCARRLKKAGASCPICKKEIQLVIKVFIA
Target sequence (Q00987 whole entry, looked up): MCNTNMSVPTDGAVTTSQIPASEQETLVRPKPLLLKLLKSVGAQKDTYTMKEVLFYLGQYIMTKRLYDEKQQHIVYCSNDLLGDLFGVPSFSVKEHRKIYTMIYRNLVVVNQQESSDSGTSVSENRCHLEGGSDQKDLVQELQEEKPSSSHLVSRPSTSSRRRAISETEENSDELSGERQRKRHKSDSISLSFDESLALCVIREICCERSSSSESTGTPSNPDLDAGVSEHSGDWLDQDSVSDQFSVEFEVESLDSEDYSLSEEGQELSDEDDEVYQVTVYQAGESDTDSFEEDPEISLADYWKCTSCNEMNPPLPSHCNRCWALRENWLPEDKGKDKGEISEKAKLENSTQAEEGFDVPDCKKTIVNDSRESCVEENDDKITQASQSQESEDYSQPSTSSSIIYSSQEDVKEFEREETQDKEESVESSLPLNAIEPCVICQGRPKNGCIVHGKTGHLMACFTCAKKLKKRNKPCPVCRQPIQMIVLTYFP
Beta cell apopt = inhibitors of cytokine-induced beta cell apoptosis, primary screen, luminescence; INS-1E cytokine-induced death, ATP luminescence, 48 h; percent of positive-control rescue, neutral wells zero; protection from apoptosis, % (no concentration beside the values); 300,000 compounds, 0.8% hits; AID 435005, 2010;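 active means Every replicate reaches about 75%, or at least half do and their mean reaches it too, limit read from the data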;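 further: higher means more ATP so stronger rescue from cytokine killing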
T cruzi inh = inhibitors of intracellular T. cruzi growth, primary screen, luminescence, NIH3T3 host cells; T. cruzi beta-gal in NIH3T3, 90 h; inhibition, % (no concentration beside the values); 300,000 compounds, 1.4% hits;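 active means mean inhibition across valid replicates above about 55%, limit read from the data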;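 further: signal also drops with host cell toxicity which is not excluded here; higher percent means less beta-gal luminescence so fewer parasites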
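Material: NIH/3T3 host cells with β-galactosidase reporter T. cruzi; Input: 5,000 host fibroblasts per well; Medium: DMEM, 2% fetal bovine serum; Compound: 50 nL DMSO compound solution per well; Schedule: 3 h host attachment, then at least 90 h co-culture; Detection: luminescent β-galactosidase signal after 60 min lysis.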
L major viab = Leishmania major promastigote growth inhibition, primary screen. Leishmania major promastigotes, resazurin fluorescence viability. inhibition, % at 10 µM. 200,000 compounds, 9% hits. AID 1063, 2008; in the data active means inhibition above about 50%;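 further: promastigotes grown with compound for 44 hours at 28 °C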
Hits are given with their value. An excerpt weighted towards active compounds, which were near 9.4% of everything screened.

For CCN(c1ccccc1)S(=O)(=O)c1nnc(NC(=O)C(C)(C)C)s1 the results were CSC inhib inactive, SKKanGAS inh inactive, Mdm2-MdmX inh inactive, Beta cell apopt inactive and T cruzi inh inactive.
For Cc1cc(C)n2nc(SCC(=O)NC3CCCC(C)C3C)nc2n1 (stereo not given) the results were CSC inhib inactive, SKKanGAS inh inactive, Mdm2-MdmX inh inactive, Beta cell apopt inactive and T cruzi inh inactive.
Screening CCOC(=O)c1ccc(-n2ccnc2)c(NC(=O)c2ccc(Cl)cc2)c1 returned CSC inhib inactive, SKKanGAS inh inactive, Mdm2-MdmX inh inactive, Beta cell apopt inactive, T cruzi inh inactive and L major viab 81.
COc1cccc(/C=N/NC(=O)C(=O)NCc2cccnc2)c1O was read as CSC inhib inactive, SKKanGAS inh inactive, Mdm2-MdmX inh inactive, Beta cell apopt inactive, T cruzi inh inactive and L major viab 98.
`OC(COc1ccc2cc(Br)ccc2c1)CN1CCCC1` (stereo not given) gave SKKanGAS inh inactive, Mdm2-MdmX inh inactive, Beta cell apopt inactive, T cruzi inh 70.5 and L major viab 100.1.
CN(C)S(=O)(=O)c1ccc(NC(=O)N2CCN(c3cccc(C(F)(F)F)c3)CC2)cc1 was read as CSC inhib inactive, SKKanGAS inh inactive, Mdm2-MdmX inh inactive, Beta cell apopt inactive, T cruzi inh 55 and L major viab inactive.
For CNC(=S)N1N=C(c2ccc(Br)cc2)CC1c1ccc(N(C)C)cc1 (stereo not given) the results were CSC inhib inactive, SKKanGAS inh inactive, Mdm2-MdmX inh inactive, Beta cell apopt inactive, T cruzi inh inactive and L major viab 51.
COc1ccc(OC)c(S(=O)(=O)N(C)CC(=O)Nc2cc(Cl)ccc2OC)c1 was read as CSC inhib inactive, SKKanGAS inh inactive, Mdm2-MdmX inh inactive, Beta cell apopt inactive, T cruzi inh inactive and L major viab 99.6.
`COc1c(C)cc(C(=O)C2CCCN(C(=O)c3ccc4cc[nH]c4c3)C2)cc1C` (stereo not given) gave CSC inhib inactive, SKKanGAS inh inactive, Mdm2-MdmX inh inactive, Beta cell apopt inactive, T cruzi inh inactive and L major viab 65.
For CN1CCN(NC(=O)c2cn(-c3ccccc3)nc2-c2cccc(Br)c2)CC1 the results were CSC inhib inactive, SKKanGAS inh inactive, Mdm2-MdmX inh inactive, Beta cell apopt inactive, T cruzi inh 55.9 and L major viab inactive.
For O=C(NNC(=S)NC(=O)c1cccc([N+](=O)[O-])c1)c1ccc(O)cc1 the results were CSC inhib inactive, SKKanGAS inh inactive, Mdm2-MdmX inh inactive and T cruzi inh inactive.
CC(C)COc1ccc(-c2nn(-c3ccccc3)cc2/C=C2/SC(=S)N(CC(=O)O)C2=O)cc1 was read as CSC inhib active, SKKanGAS inh 71.8, Mdm2-MdmX inh inactive, Beta cell apopt inactive and T cruzi inh inactive.
For CC(C)c1nc(SCC(=O)Nc2cccc3ccccc23)n[nH]1 the results were CSC inhib inactive, Mdm2-MdmX inh inactive and Beta cell apopt inactive.
OCC1(CCc2ccccc2)CCN(Cc2c(F)ccc(F)c2F)CC1 was read as CSC inhib inactive, SKKanGAS inh inactive, Mdm2-MdmX inh inactive, Beta cell apopt inactive, T cruzi inh inactive and L major viab inactive.
Screening COc1ccc(N(CC(=O)Nc2cccc(N(C)S(C)(=O)=O)c2)S(=O)(=O)c2ccc(C)cc2)cc1 returned CSC inhib inactive, SKKanGAS inh inactive, Mdm2-MdmX inh inactive, Beta cell apopt inactive, T cruzi inh inactive and L major viab 67.
CC1(C)OC(=O)C(=NNc2ccc(Br)cc2)C(=O)O1 was read as CSC inhib inactive, SKKanGAS inh inactive, Mdm2-MdmX inh inactive, Beta cell apopt inactive, T cruzi inh inactive and L major viab inactive.
For O=C(CNC(=O)[C@@H]1Cc2ccccc2CN1)NCc1ccco1 the results were CSC inhib inactive, SKKanGAS inh inactive, Mdm2-MdmX inh inactive, Beta cell apopt inactive and T cruzi inh inactive.
COc1cccc(C(=O)NCCSc2c(C)[nH]c3ccccc23)c1OC was read as CSC inhib inactive, SKKanGAS inh inactive, Mdm2-MdmX inh inactive, Beta cell apopt inactive and T cruzi inh inactive.
`O=C(/C=C/c1ccccc1)NC(NC(=S)Nc1ccc(C(=O)O)cc1)C(Cl)(Cl)Cl` (stereo not given) gave CSC inhib inactive, SKKanGAS inh inactive, Mdm2-MdmX inh inactive, Beta cell apopt inactive, T cruzi inh inactive and L major viab inactive.
For C=CCOc1cccc(/C=N/NC(=O)CN(c2cc(Cl)ccc2OC)S(=O)(=O)c2ccc(C)c([N+](=O)[O-])c2)c1 the results were CSC inhib inactive, SKKanGAS inh inactive, Mdm2-MdmX inh inactive, Beta cell apopt inactive, T cruzi inh inactive and L major viab 99.
Screening Cc1cccc(CN2CCSCC2)c1 returned CSC inhib inactive, SKKanGAS inh inactive, Mdm2-MdmX inh inactive, Beta cell apopt inactive and T cruzi inh inactive.
`O=[N+]([O-])c1cc(C(F)(F)F)ccc1NCCCCNS(=O)(=O)c1ccc(Cl)cc1` gave SKKanGAS inh inactive, Mdm2-MdmX inh inactive, Beta cell apopt 88, T cruzi inh inactive and L major viab inactive.
For CC(/C=C/c1ccccc1)=N/NC(=O)c1cc([N+](=O)[O-])cc([N+](=O)[O-])c1 the results were CSC inhib inactive, Beta cell apopt inactive and L major viab 82.9.
`CC(C)(C)C(=O)N1CCN(c2ccc([N+](=O)[O-])c(-n3nc(-c4ccccc4)c4ccccc4c3=O)c2)CC1` gave CSC inhib inactive, SKKanGAS inh inactive, Mdm2-MdmX inh inactive, Beta cell apopt inactive, T cruzi inh inactive and L major viab 57.
Screening O=C(CNc1ccc(F)cc1)c1ccccc1 returned CSC inhib inactive, SKKanGAS inh inactive, Mdm2-MdmX inh inactive, Beta cell apopt inactive, T cruzi inh inactive and L major viab 83.2.
`COc1ccccc1/C=C/C1=NC(=C\C=C/c2ccccc2)/C(=O)O1` gave CSC inhib inactive, Mdm2-MdmX inh inactive, Beta cell apopt inactive, T cruzi inh inactive and L major viab 69.
For O=C(CSc1nnc(-c2ccccc2)n1Cc1ccccc1)N1CCOCC1 the results were CSC inhib inactive, SKKanGAS inh inactive, Mdm2-MdmX inh inactive, T cruzi inh inactive and L major viab inactive.
`CC(NCc1ccc(S(N)(=O)=O)cc1)C(=O)Nc1cccc(Cl)c1` (stereo not given) gave CSC inhib inactive, SKKanGAS inh inactive, Mdm2-MdmX inh inactive, Beta cell apopt inactive and T cruzi inh inactive.
